ChEMBL document CHEMBL1123952, “(Phosphinyloxy)acyl amino acid inhibitors of angiotensin converting enzyme (ACE). 1. Discovery of (S)-1-[6-amino-2-[[hydroxy(4-phenylbutyl)phosphinyl]oxy]-1-oxohexyl]-L -proline a novel orally active inhibitor of ACE” (J Med Chem, 1988)

Key:
Rattus norvegicus [1] = assay: In vivo inhibition angiotensin I induced pressor effect after po administration of 5 umol/kg in rats; format: functional
Summary of the method: (§1)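 Normotensive catheterized male Sprague-Dawley rats (225-275 g), conscious and unrestrained. Compound was given orally at 5.0 µmol/kg in water, 5% NaHCO3 or 1% agar suspension. Angiotensin I (310 ng/kg iv) pressor responses were compared with pre-dose responses for up to 280 min. Maximum percent inhibition is the mean of four animals.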

[2] = target: T1, Angiotensin-converting enzyme (Oryctolagus cuniculus, UniProt P12822); assay: In vitro inhibition of angiotensin I converting enzyme in rabbit lung with hippuryl-histidyl-leucine as substrate; format: tissue-based; details: read-out: I50
T1 sequence (P12822 whole entry): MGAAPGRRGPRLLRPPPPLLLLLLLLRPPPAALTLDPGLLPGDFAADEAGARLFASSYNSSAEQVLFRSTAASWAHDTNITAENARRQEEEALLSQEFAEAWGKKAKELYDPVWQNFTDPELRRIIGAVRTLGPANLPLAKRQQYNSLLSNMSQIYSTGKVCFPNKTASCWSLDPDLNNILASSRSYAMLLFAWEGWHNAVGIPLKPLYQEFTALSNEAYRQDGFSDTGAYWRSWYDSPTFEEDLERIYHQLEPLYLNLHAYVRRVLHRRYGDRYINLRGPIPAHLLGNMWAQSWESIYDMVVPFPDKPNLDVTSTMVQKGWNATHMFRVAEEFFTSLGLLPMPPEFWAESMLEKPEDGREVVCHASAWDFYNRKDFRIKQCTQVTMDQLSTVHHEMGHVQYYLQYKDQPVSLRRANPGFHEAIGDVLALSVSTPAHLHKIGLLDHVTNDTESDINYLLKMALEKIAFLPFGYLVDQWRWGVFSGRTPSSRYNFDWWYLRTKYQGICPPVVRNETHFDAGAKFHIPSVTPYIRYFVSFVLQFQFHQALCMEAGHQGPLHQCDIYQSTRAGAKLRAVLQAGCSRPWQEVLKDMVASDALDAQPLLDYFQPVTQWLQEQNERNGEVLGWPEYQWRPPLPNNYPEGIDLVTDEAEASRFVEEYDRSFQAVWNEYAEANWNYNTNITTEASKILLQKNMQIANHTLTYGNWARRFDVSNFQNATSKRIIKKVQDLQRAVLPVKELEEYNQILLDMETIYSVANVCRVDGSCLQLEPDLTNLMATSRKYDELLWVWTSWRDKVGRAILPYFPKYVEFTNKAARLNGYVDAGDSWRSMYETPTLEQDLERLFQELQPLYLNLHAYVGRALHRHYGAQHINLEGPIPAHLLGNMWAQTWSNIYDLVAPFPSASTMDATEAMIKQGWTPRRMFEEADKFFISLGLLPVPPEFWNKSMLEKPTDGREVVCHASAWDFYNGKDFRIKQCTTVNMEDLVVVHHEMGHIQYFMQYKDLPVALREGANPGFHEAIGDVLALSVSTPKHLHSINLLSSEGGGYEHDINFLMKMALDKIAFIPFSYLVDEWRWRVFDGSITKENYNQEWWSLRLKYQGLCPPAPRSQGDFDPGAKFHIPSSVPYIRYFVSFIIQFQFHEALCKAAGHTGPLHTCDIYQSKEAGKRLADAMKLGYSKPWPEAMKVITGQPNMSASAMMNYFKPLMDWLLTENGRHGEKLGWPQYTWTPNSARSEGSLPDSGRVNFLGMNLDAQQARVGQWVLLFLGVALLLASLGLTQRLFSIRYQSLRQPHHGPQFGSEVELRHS
Summary of the method: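 Rabbit lung ACE with synthetic substrate hippurylhistidylleucine; the liberated hippuric acid was quantitated spectrophotometrically. Conditions follow the authors' earlier method.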

Rattus norvegicus [3] = assay: In vivo inhibition of angiotensin I induced pressor effect after iv administration in rats; format: functional
Summary of the method: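 Conscious, unrestrained male Sprague-Dawley rats (225-275 g) with aortic and vena caval catheters, recovered at least 2 weeks. […] Compound was given iv in water or 5% NaHCO3 and responses followed up to 70 min. Maximum inhibition was averaged over four rats per dose; ED50 was interpolated from the maximum-inhibition vs dose plot.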

Rattus norvegicus [4] = assay: In vivo inhibition of angiotensin I induced pressor effect after po administration in rats; format: functional
Summary of the method: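 Oral dosing of conscious catheterized male Sprague-Dawley rats (225-275 g) in water, 5% NaHCO3 or 1% agar suspension. Angiotensin I (310 ng/kg iv) pressor responses were followed up to 280 min against pre-dose values, with four rats per dose. ED50 was interpolated from a plot of maximum inhibition vs dose.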

Rattus norvegicus [5] = assay: In vivo inhibition angiotensin I induced pressor effect after (5 uML/kg) p.o. administration in rats; format: functional; summary of the method: as §1

Compound	inhibition in vivo at 5 µmol/kg (Rattus norvegicus [1]) [%]	IC50 [2] [nM]	ED50 (Rattus norvegicus [3]) [µmol/kg]	ED50 (Rattus norvegicus [4]) [µmol/kg]	Inhibition (Rattus norvegicus [5]) [%]
CC(C)CCCP(=O)(O)O[C@@H](CCCCN)C(=O)N1CCC[C@H]1C(=O)O	69	150	0.095	–	–
CCCCCCCCP(=O)(O)O[C@@H](CCCCN)C(=O)N1CCC[C@H]1C(=O)O	83	38	0.091	1.4	–
CC(=O)NCCCC[C@H](OP(=O)(O)CCCCc1ccccc1)C(=O)N1CCC[C@H]1C(=O)O	–	180	< 1.4	–	–
CCCCCCCCCCP(=O)(O)O[C@@H](CCCCN)C(=O)N1CCC[C@H]1C(=O)O	2	95	0.17	–	–
NCCCC[C@H](OP(=O)(O)CCCCCc1ccccc1)C(=O)N1CCC[C@H]1C(=O)O	65	14	0.067	–	–
N=C(N)NCCCCC[C@H](OP(=O)(O)CCCCc1ccccc1)C(=O)N1CCC[C@H]1C(=O)O	–	32	> 1.5	–	–
NCCCC[C@H](OP(=O)(O)CCCCc1cccnc1)C(=O)N1CCC[C@H]1C(=O)O	56	94	0.19	–	–
CCCCCC(C)P(=O)(O)O[C@@H](CCCCN)C(=O)N1CCC[C@H]1C(=O)O (stereo not given in full)	29	61	0.13	–	–
NCCCCC[C@H](OP(=O)(O)CCCCc1ccccc1)C(=O)N1CCC[C@H]1C(=O)O	–	110	> 1.5	–	–
NCCCC[C@H](NP(=O)(O)CCCCc1ccccc1)C(=O)N1CCC[C@H]1C(=O)O	–	9	0.022	2.6	–
CCCCCCCCCP(=O)(O)O[C@@H](CCCCN)C(=O)N1CCC[C@H]1C(=O)O	23	31	0.13	–	–
NCCCC[C@H](OP(=O)(O)CCCc1ccccc1)C(=O)N1CCC[C@H]1C(=O)O	67	190	0.069	2.62	–
NCCCCC(CP(=O)(O)CCCCc1ccccc1)C(=O)N1CCC[C@H]1C(=O)O (stereo not given in full)	–	85	0.18	35	–
CCOC(=O)[C@H](CCc1ccccc1)N[C@@H](C)C(=O)N1CCC[C@H]1C(=O)O	–	–	–	0.46	–
NCCCC[C@H](OP(=O)(O)CCCCc1ccc(F)cc1)C(=O)N1CCC[C@H]1C(=O)O	81	31	0.067	0.89	–
CC(C)C[C@H](OP(=O)(O)CCCCc1ccccc1)C(=O)N1CCC[C@H]1C(=O)O	–	3800	–	–	–
C[C@H](OP(=O)(O)CCCCc1ccccc1)C(=O)N1CCC[C@H]1C(=O)O	–	59	0.75	> 25	–
CCCCCCP(=O)(O)O[C@@H](CCCCN)C(=O)N1CCC[C@H]1C(=O)O	82	24	0.036	0.94	–

Compound	inhibition in vivo at 5 µmol/kg (Rattus norvegicus [1]) [%]	IC50 [2] [nM]	ED50 (Rattus norvegicus [3]) [µmol/kg]	ED50 (Rattus norvegicus [4]) [µmol/kg]	Inhibition (Rattus norvegicus [5]) [%]
CCCCC(C)CP(=O)(O)O[C@@H](CCCCN)C(=O)N1CCC[C@H]1C(=O)O (stereo not given in full)	68	40	0.14	–	–
C[C@H](CP(=O)(O)CCCCc1ccccc1)C(=O)N1CCC[C@H]1C(=O)O	–	220	–	–	–
CCCC[C@H](OP(=O)(O)CCCCc1ccccc1)C(=O)N1CCC[C@H]1C(=O)O	–	180	> 1.4	–	–
N=C(N)NCCCC[C@H](OP(=O)(O)CCCCc1ccccc1)C(=O)N1CCC[C@H]1C(=O)O	48	6.2	0.045	–	–
NCCCC[C@H](OP(=O)(O)CCc1ccccc1)C(=O)N1CCC[C@H]1C(=O)O	65	190	0.217	1.39	–
O=C(O)[C@@H]1CCCN1C(=O)[C@H](CCc1ccccc1)OP(=O)(O)CCCCc1ccccc1	–	640	29	–	–
NCCCC[C@H](OP(=O)(O)CCCCC1CCCCC1)C(=O)N1CCC[C@H]1C(=O)O	68	55	0.18	2.3	–
CCCCCP(=O)(O)O[C@@H](CCCCN)C(=O)N1CCC[C@H]1C(=O)O	57	27	0.071	–	–
CCCCCCCP(=O)(O)O[C@@H](CCCCN)C(=O)N1CCC[C@H]1C(=O)O	75	19	0.12	0.62	–
C[C@H](NP(=O)(O)CCCCc1ccccc1)C(=O)N1CCC[C@H]1C(=O)O	–	12	0.05	25	–
CCCCP(=O)(O)O[C@@H](CCCCN)C(=O)N1CCC[C@H]1C(=O)O	27	96	0.091	–	–
CC(=O)NCCC[C@H](OP(=O)(O)CCCCc1ccccc1)C(=O)N1CCC[C@H]1C(=O)O	4	42	0.25	–	–
NCCC[C@H](OP(=O)(O)CCCCc1ccccc1)C(=O)N1CCC[C@H]1C(=O)O	28	390	1	–	–
N=C(N)NCCC[C@H](OP(=O)(O)CCCCc1ccccc1)C(=O)N1CCC[C@H]1C(=O)O	40	19	0.12	–	–
C[C@H](CS)C(=O)N1CCC[C@H]1C(=O)O [CAPTOPRIL]	–	–	0.092	0.73	–
NCCCC[C@H](OP(=O)(O)CCCCc1ccccc1)C(=O)N1CCC[C@H]1C(=O)O [CERONAPRIL]	–	36	0.063	0.53	90
C[C@H](N[C@@H](CCc1ccccc1)C(=O)O)C(=O)N1CCC[C@H]1C(=O)O [ENALAPRILAT ANHYDROUS]	–	–	0.033	5.13	–
